An excerpt weighted towards active compounds, which were near 7.2% of everything screened.
hDAT+cocaine – changed hDAT dopamine uptake under cocaine IC80, either direction, primary screen, cocaine antagonist project, cell-based, LLC-PK1 hDAT, [14C]-dopamine uptake, MLSMR; Sodium-dependent dopamine transporter (Homo sapiens), Q01959; LLC-PK1 hDAT cells, [14C]-dopamine uptake with cocaine IC80; actives deviate in either direction; B-score at 10 µM; 1.3% of 110,000 active;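 active = Z score or B-score, a plate-position-corrected score, falls beyond the plate's 99.7% confidence bounds, in either direction; inactive = both scores lie inside the 99.7% bounds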;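 note: scored against the spread of the other compound wells on the same plate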
BAP1 block – inhibitors of BAP1 deubiquitinase, primary screen, biochemical, Ub-AMC fluorescence, kinetic. calls only at 20 µM. 0.48% of 72,000 active. recombinant BAP1, Ub-AMC hydrolysis fluorescence kinetic; stronger effect = lower value;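 active = activity remaining at or below 50% of control, provided the compound also passes the data quality filters; inactive = the rest, including low values that fail the filters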;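 note: 100% = DMSO wells rate and 0% = substrate alone blank rate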
D1 mod – D1 CRE-luciferase signal change, two-sided – cell-based, HEK293 D1, dopamine EC30, D1 allosteric modulator project, primary screen. B-score at 10 µM. dopamine EC30 potentiation; actives deviate in either direction. 5.9% of 58,000 active. D(1A) dopamine receptor (Homo sapiens), P21728;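 active = luminescence count or its row- and column-corrected plate score outside the 99.7% band of the plate's sample wells, on either side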
Target sequence (P21728 whole entry, looked up): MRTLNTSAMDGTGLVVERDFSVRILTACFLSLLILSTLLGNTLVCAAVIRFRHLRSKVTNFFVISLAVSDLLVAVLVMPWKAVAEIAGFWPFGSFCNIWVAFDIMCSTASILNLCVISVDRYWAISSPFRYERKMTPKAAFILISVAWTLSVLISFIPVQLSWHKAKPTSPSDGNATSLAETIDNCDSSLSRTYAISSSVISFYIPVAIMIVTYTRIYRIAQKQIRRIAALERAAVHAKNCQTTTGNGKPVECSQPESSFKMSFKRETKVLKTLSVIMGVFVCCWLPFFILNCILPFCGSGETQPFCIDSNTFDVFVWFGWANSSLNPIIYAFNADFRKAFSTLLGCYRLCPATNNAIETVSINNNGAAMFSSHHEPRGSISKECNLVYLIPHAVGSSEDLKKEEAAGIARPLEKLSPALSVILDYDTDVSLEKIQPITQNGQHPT
M1 agonist – M1 muscarinic receptor agonists, primary screen, CHO-M1 cells, Fluo-4 calcium, agonist mode; Muscarinic acetylcholine receptor M1; Fluo-4 calcium fluorescence; stronger effect = higher value; B-score at 10 µM; 3% of 64,000 active; AID 626, 2007;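 active = fluorescence rise, raw or as B-score row- and column-corrected plate score, outside the 99.7% band of its plate's samples, either direction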
HEK293 NFkB inh – inhibitors of PMA/ionomycin-induced NF-kB reporter, primary screen, antigen receptor NF-kB inhibitor project, cell-based, HEK-293 luciferase reporter, luminescence; inhibition, % at 3 µM; 0.21% of 62,000 active; HEK-293 NF-kB luciferase reporter; AID 465, 2006;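 active = inhibition above the mean of all tested compounds plus 3 SD, cut at about 40% in these data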;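 note: 0% = stimulated DMSO wells and 100% = 10 µM reference inhibitor 5653914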
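System: NF-kB luciferase reporter HEK-293 cells | Replication: Single test | Control set: DMSO vs reference inhibitor | Evaluation: % inhibition | Schedule: 1 h pretreatment, 16 h stimulation, 37 °C | Probe or stimulus: PMA with ionomycin | Compound dosing: One dose, 3 µM | Detection: Luciferase luminescence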
M1 antagonist – antagonists of rat M1 muscarinic receptor | Muscarinic acetylcholine receptor M1 (Rattus norvegicus), P08482 | CHO-M1 cells, Fluo-4 calcium, ACh EC80 antagonist mode; stronger effect = lower value | B-score at 10 µM | 3.4% of 64,000 active | AID 628, 2007;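 active = calcium fluorescence response, raw or row-and-column corrected B-score, differing from the plate sample mean either way at a set confidence level, mostly lower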
M1 antag confirm – rat M1 muscarinic receptor antagonists, confirmation, CHO cells, Fluo-4 calcium, duplicate; shares compounds with M1 antagonist; ACh EC80 antagonism; stronger effect = lower value; calcium response (max-min fluorescence) at 10 µM; 43% of 1,700 active;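 active = calcium response below the same-plate mean of wells given acetylcholine alone at its 80%-effect dose, minus 3 SD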;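 note: raw fluorescence intensity difference in arbitrary instrument units and not normalized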
mGluR4 antag – human mGluR4 response to M1 antagonist hits, M1 allosteric modulator project, cell-based, antagonist mode, secondary assay 1. fluorescence response (max-min) at 10 µM. 0.9% of 1,700 active. CHO-mGluR4 calcium flux, Fluo-4 fluorescence, glutamate EC80; stronger effect = lower value. shares compounds with M1 antagonist;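 active = fluorescence response below the plate's average for near-maximal glutamate wells, less 3 SD of those wells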;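 note: raw unnormalized fluorescence span taken in the window right after glutamate addition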
Numbers without * were called inactive; i = inactive; x = no result shown.

SMILES	hDAT+cocaine	BAP1 block	D1 mod	M1 agonist	HEK293 NFkB inh	M1 antagonist	M1 antag confirm	mGluR4 antag
CCN1CCN(c2nc3c(c(=O)n(C)c(=O)n3C)n2Cc2cccc3ccccc23)CC1	1.4	i	x	0.24	9	-3.3*	429*	202
Cc1sc2nc(SCC(=O)N3CCOCC3)[nH]c(=O)c2c1C	-0.23	i	0.85	-0.41	3	-0.0061	x	x
CN1CCN(CC#CCn2c3ccccc3c3ccccc32)CC1	-1.2	i	-1.7	1.3	7	-13*	229*	219
CC(=O)N1CCc2cc(C(=O)CN3CCC(C)CC3)ccc21	-0.33	i	0.073	-0.023	12	-0.0042	x	x
Cc1nc(N2CCN(c3ccccc3)CC2)c2c3c(sc2n1)CCC3	x	i	-1.2	-0.52	10	0.48	x	x
CCc1c(C)c(C#N)c2nc3ccccc3n2c1-n1nc(C)cc1C	x	i	0.56	0.34	x	0.55	x	x
CC(C)(C)c1ccc(OCC(=O)Nc2ccc(Cl)cn2)cc1	x	i	x	x	x	x	x	x
CCSc1ccccc1C(=O)Nc1cc(C)on1	-0.082	i	-0.91	-0.61	7	-3.8*	537	193
COC(=O)c1cc(Br)ccc1-c1ccc(/C=N/n2nnnc2N)o1	0.13	i	1.5	1.8	17	-5*	450	206
Cc1nc2c(oc3ccc(Br)cc32)c(=O)[nH]1	x	i	x	x	x	x	x	x
Cc1ccc(NC(=O)N2CCCN(Cc3ccc(F)cc3)C2)cc1C	2.1	i	-0.64	-0.32	16	-5.1*	592	283
CN(C)c1ccc(C2C3=C(CCCC3=O)OC3=C2C(=O)CCC3)cc1	0.41	i	-0.75	-0.16	1	-10*	400*	216
CCOC(=O)c1c(NC(=O)COc2cc(C)ccc2C(C)(C)C)sc2c1CCCC2	x	i	x	x	x	x	x	x
CN1[C@@H]2CC(OC(=O)[C@H](CO)c3ccccc3)C[C@H]1[C@@H]1O[C@@H]12 (some centres undefined)	0.029	i	-0.27	x	x	x	x	247
Cc1c(Cl)c([N+](=O)[O-])nn1CC(=O)Nc1ccc(OC(F)(F)F)cc1	x	i	x	x	x	x	x	x
Cc1nnc(SCC(=O)N2CCC(Cc3ccccc3)CC2)n(N)c1=O	-1.8	i	-0.76	-0.11	12	-3*	559	231
COc1cccc(OCCCCN2CCCCC2)c1	0.29	i	-0.24	0.11	6	-1.2*	280*	203
Cc1sc2ncnc(NCc3ccccc3)c2c1C	0.15	x	x	x	x	x	x	x
Cc1cc(C)nc(SCC(=O)Oc2ccc3oc(=O)cc(C)c3c2)n1	0.55	x	-0.03	-0.31	6	-2.6*	685	163
N=c1c2c(n(Cc3ccc(Cl)c(Cl)c3)c3c1CCC3)CCCC2	-1.1	i	-3.4	-0.35	6	-2.4*	433*	236
CCN1CC2=C(OC(N)=C(C#N)C2c2ccccc2)/C(=C\c2ccccc2)C1 (centres undefined)	0.54	i	x	5.3	x	-1.2	x	x
Cc1c(C(=O)N2CCCc3ccccc32)oc2ccc(S(=O)(=O)N3CCOCC3)cc12	1.3	i	0.11	0.72	25	-2.2*	614	264
Cc1ccc(-n2nc3c(c2NC(=O)C2CC2)CSC3)cc1	x	i	x	x	x	x	x	x
O=S(=O)(NCc1ccc(Cl)cc1)c1cnc[nH]1	-1.3	i	0.27	-0.0046	-4	-0.37	x	x
CC(C)(C)NC(=O)CSc1nncn1NCc1ccccc1	0.15	i	-0.06	0.54	15	0.37	x	x
CCC(=O)c1ccc(N2CCN(C(=O)Cc3ccccc3)CC2)c(F)c1	1.6	i	0.94	0	14	-0.57	x	x
